Test results from ChEMBL document CHEMBL1153493, “The marine natural-derived inhibitors of glycogen synthase kinase-3beta phenylmethylene hydantoins: In vitro and in vivo activities and pharmacophore modeling” (Bioorg Med Chem, 2009).

System: Rattus norvegicus
Test: Antihyperglycemic activity in ip dosed Sprague-Dawley rat assessed as increase liver glycogen
Type: functional, organism-based
Method in brief: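 Female Sprague Dawley rats, six weeks old, about 200 g. Food and water removed 6 h before a single ip injection of 5, 15 or 25 mg/kg as the sodium salt in PBS pH 7.2, 0.5 mL/rat. PBS vehicle control, n=3 per group. Liver homogenized in 5% TCA, glycogen precipitated with ethanol, measured with anthrone at 620 nm. Mean ± SEM.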

| SMILES | Activity |
| --- | --- |
| CCN(CC)c1ccc(/C=C2\NC(=O)NC2=O)cc1 | Dose-dependent effect |

Molecular target: Glycogen synthase kinase-3 beta (Homo sapiens, UniProt P49841)
Sequence (P49841 whole entry): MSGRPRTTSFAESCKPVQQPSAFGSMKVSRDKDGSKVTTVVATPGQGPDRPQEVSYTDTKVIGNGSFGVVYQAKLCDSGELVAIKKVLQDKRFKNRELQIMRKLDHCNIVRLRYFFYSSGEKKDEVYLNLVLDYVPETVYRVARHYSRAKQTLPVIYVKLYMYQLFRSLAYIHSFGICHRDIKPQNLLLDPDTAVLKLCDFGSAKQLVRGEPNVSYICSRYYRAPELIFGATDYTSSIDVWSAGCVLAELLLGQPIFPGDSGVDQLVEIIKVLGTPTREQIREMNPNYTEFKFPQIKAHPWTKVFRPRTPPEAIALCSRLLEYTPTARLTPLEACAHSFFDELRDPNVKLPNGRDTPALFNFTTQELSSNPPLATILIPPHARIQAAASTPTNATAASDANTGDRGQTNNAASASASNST
Test: Inhibition of recombinant GSK3-beta by ELISA

| SMILES | IC50 [µM] |
| --- | --- |
| O=C1NC(=O)/C(=C/c2ccc(-c3ccsc3)cc2)N1 | 6.4 |
| O[C@]12C=C(c3nccc4c3[nH]c3ccccc34)[C@@H]3CCN(CCCC/C=C\CC1)C[C@@]31C[C@@H]3/C=C\CCCCN3[C@H]12 [MANZAMINE A] | 12.3 |
| CSc1ccc(/C=C2\NC(=O)NC2=O)cc1 | 6.9 |
| CCN(CC)c1ccc(/C=C2\NC(=O)NC2=O)cc1 | 4.2 |
| CCSc1ccc(/C=C2\NC(=O)NC2=O)cc1 | 7.8 |

Further compounds by falling IC50, results first:

| IC50 [µM] | SMILES |
| --- | --- |
| 18.2 | O=C1NC(=O)/C(=C/c2ccc(Cl)cc2)N1 |
| 13.7 | O=C1NC(=O)/C(=C/c2ccc(O)cc2)N1 [4-HYDROXYPHENYLMETHYLENE HYDANTOIN] |
| 13.5 | O=C1NC(=O)/C(=C/c2ccc(-c3cccs3)cc2)N1 |
